Assays:
[1] = Antiinflammatory activity in fMLP/cytochalasin B stimulated rat neutrophils assessed as inhibition of beta-glucuronidase release preincubated for 10 mins measured 45 mins after fMLP/cytochalasin B challenge; assay type: functional, cell-based; conditions: Neutrophil
Method in brief: (§1)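 Rat blood neutrophils were isolated in EDTA by dextran sedimentation, Ficoll-Hypaque and hypotonic lysis, then suspended in HBSS at 1 × 10⁷ cells/mL. Preincubated 10 min at 37 °C with drug or DMSO (final ≤0.5%), then challenged with fMLP (1 μM)/cytochalasin B (5 μg/mL). After 45 min, supernatant lysozyme and β-glucuronidase were expressed as percent of the Triton X-100 total content.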

[2] = Antiinflammatory activity in fMLP/cytochalasin B stimulated rat neutrophils assessed as lysozyme release at 1 ug/ml preincubated for 10 mins measured 45 mins after fMLP/cytochalasin B challenge relative to control; assay type: functional, Neutrophil; conditions: in the assay text read “1 uM” for “1 ug/ml”; method in brief: as §1
N9 [3] = assay: Antiinflammatory activity in LPS/IFN-gamma-stimulated mouse N9 cells assessed as inhibition of nitric oxide production at 3 uM pretreated 1 hr before LPS/IFNgamma challenge relative to control; assay type: functional
Method in brief: (§2)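 N9 murine microglial line in Iscove's modified DMEM with 5% heat-inactivated FCS, 8 × 10⁴ cells/well. Pretreated for 1 h at 37 °C with drug or DMSO (final ≤0.5%), then stimulated with LPS (10 ng/mL) plus IFN-γ (10 unit/mL) for 24 h. Medium nitrite was read by Griess reaction at 550 nm with a NaNO₂ standard. Mean ± SEM, n = 3.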

[4] = Antiinflammatory activity in fMLP/cytochalasin B stimulated rat neutrophils assessed as inhibition of beta-glucuronidase release at 10 uM preincubated for 10 mins measured 45 mins after fMLP/cytochalasin B challenge relative to control; assay type: functional, Neutrophil; design: Activity: scale not given: the % may be the effect or the level left; method in brief: as §1
[5] = Antiinflammatory activity in fMLP/cytochalasin B stimulated rat neutrophils assessed as lysozyme release at 3 ug/ml preincubated for 10 mins measured 45 mins after fMLP/cytochalasin B challenge relative to control; assay type: functional, Neutrophil; conditions: in the assay text read “3 uM” for “3 ug/ml”; method in brief: as §1
[6] = Antiinflammatory activity in fMLP/cytochalasin B stimulated rat neutrophils assessed as inhibition of lysozyme release at 10 uM preincubated for 10 mins measured 45 mins after fMLP/cytochalasin B challenge relative to control; assay type: functional; conditions: Neutrophil; method in brief: as §1
RAW264.7 [7] = assay: Antiinflammatory activity in LPS-stimulated mouse RAW264.7 cells assessed as inhibition of nitric oxide production at 3 uM pretreated 1 hr before LPS challenge relative to control; assay type: functional
Method in brief: (§3)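 RAW 264.7 mouse macrophage-like cells in DMEM with 10% FCS, plated at 2 × 10⁵ cells/well and adhered overnight. Pretreated with test drug or DMSO (final ≤0.5%) for 1 h at 37 °C, then stimulated with LPS (E. coli 0111:B4, 1 μg/mL) for 24 h. Nitrite in the medium was measured by Griess reaction (A550) against a NaNO₂ standard curve. Mean ± SEM, n = 3.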

[8] = Antiinflammatory activity in fMLP/cytochalasin B stimulated rat neutrophils assessed as inhibition of beta-glucuronidase release at 1 ug/ml preincubated for 10 mins measured 45 mins after fMLP/cytochalasin B challenge relative to control; assay type: functional, Neutrophil; design: scale not given: the % may be the effect or the level left; conditions: in the assay text read “1 uM” for “1 ug/ml”; method in brief: as §1
[9] = Antiinflammatory activity in fMLP/cytochalasin B stimulated rat neutrophils assessed as inhibition of lysozyme release preincubated for 10 mins measured 45 mins after fMLP/cytochalasin B challenge; assay type: functional, cell-based; conditions: Neutrophil; method in brief: as §1
N9 [10] = assay: Antiinflammatory activity in LPS/IFN-gamma-stimulated mouse N9 cells assessed as inhibition of nitric oxide production at 10 uM pretreated 1 hr before LPS/IFNgamma challenge relative to control
[11] = Antiinflammatory activity in fMLP/cytochalasin B stimulated rat neutrophils assessed as beta-glucuronidase release at 3 ug/ml preincubated for 10 mins measured 45 mins after fMLP/cytochalasin B challenge relative to control; assay type: functional, Neutrophil; conditions: in the assay text read “3 uM” for “3 ug/ml”; method in brief: as §1
RAW264.7 [12] = assay: Antiinflammatory activity in LPS-stimulated mouse RAW264.7 cells assessed as inhibition of nitric oxide production at 30 uM pretreated 1 hr before LPS challenge relative to control; assay type: functional; method in brief: as §3
RAW264.7 [13] = assay: Antiinflammatory activity in LPS-stimulated mouse RAW264.7 cells assessed as inhibition of nitric oxide production at 10 uM pretreated 1 hr before LPS challenge relative to control; assay type: functional; method in brief: as §3
[14] = Antiinflammatory activity in fMLP/cytochalasin B stimulated rat neutrophils assessed as inhibition of beta-glucuronidase release at 3 uM preincubated for 10 mins measured 45 mins after fMLP/cytochalasin B challenge relative to control; design: scale not given: the % may be the effect or the level left
RAW264.7 [15] = assay: Antiinflammatory activity in LPS-stimulated mouse RAW264.7 cells assessed as inhibition of nitric oxide production pretreated 1 hr before LPS challenge; assay type: functional, cell-based; method in brief: as §3
N9 [16] = assay: Toxicity in LPS/IFN-gamma-stimulated mouse N9 cells assessed as LDH release at 30 uM; assay type: cell-based; conditions: n9, 30 µM
Method in brief: (§4)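 Cytotoxicity in LPS-stimulated RAW 264.7 or LPS/IFN-γ-stimulated N9 cultures, assessed by LDH release assay and trypan blue exclusion.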

[17] = Antiinflammatory activity in fMLP/cytochalasin B stimulated rat neutrophils assessed as inhibition of lysozyme release at 3 ug/ml preincubated for 10 mins measured 45 mins after fMLP/cytochalasin B challenge relative to control; assay type: functional; conditions: Neutrophil; method in brief: as §1
RAW264.7 [18] = assay: Toxicity in LPS-stimulated mouse RAW264.7 cells assessed as LDH release at 30 uM; assay type: cell-based; conditions: raw264.7, 30 µM; method in brief: as §4
[19] = Antiinflammatory activity in fMLP/cytochalasin B stimulated rat neutrophils assessed as lysozyme release at 10 uM preincubated for 10 mins measured 45 mins after fMLP/cytochalasin B challenge relative to control; assay type: functional, Neutrophil; method in brief: as §1
[20] = Antiinflammatory activity in fMLP/cytochalasin B stimulated rat neutrophils assessed as beta-glucuronidase release at 1 ug/ml preincubated for 10 mins measured 45 mins after fMLP/cytochalasin B challenge relative to control; assay type: functional, Neutrophil; conditions: in the assay text read “1 uM” for “1 ug/ml”; method in brief: as §1
[21] = Antiinflammatory activity in fMLP/cytochalasin B stimulated rat neutrophils assessed as beta-glucuronidase release at 10 uM preincubated for 10 mins measured 45 mins after fMLP/cytochalasin B challenge relative to control; assay type: functional, Neutrophil; method in brief: as §1
[22] = Antiinflammatory activity in fMLP/cytochalasin B stimulated rat neutrophils assessed as inhibition of beta-glucuronidase release at 30 uM preincubated for 10 mins measured 45 mins after fMLP/cytochalasin B challenge relative to control; assay type: functional; conditions: Neutrophil, read-out: INH; method in brief: as §1
[23] = Antiinflammatory activity in fMLP/cytochalasin B stimulated rat neutrophils assessed as lysozyme release at 30 uM preincubated for 10 mins measured 45 mins after fMLP/cytochalasin B challenge relative to control; assay type: functional, Neutrophil; method in brief: as §1
[24] = Antiinflammatory activity in fMLP/cytochalasin B stimulated rat neutrophils assessed as beta-glucuronidase release at 30 uM preincubated for 10 mins measured 45 mins after fMLP/cytochalasin B challenge relative to control; assay type: functional, Neutrophil; method in brief: as §1
N9 [25] = assay: Antiinflammatory activity in LPS-stimulated mouse N9 cells assessed as inhibition of nitric oxide production at 1 uM pretreated 1 hr before LPS challenge relative to control; assay type: functional; method in brief: as §2
[26] = Antiinflammatory activity in fMLP/cytochalasin B stimulated rat neutrophils assessed as inhibition of lysozyme release at 30 uM preincubated for 10 mins measured 45 mins after fMLP/cytochalasin B challenge relative to control; assay type: functional; conditions: Neutrophil; method in brief: as §1
N9 [27] = assay: Antiinflammatory activity in LPS/IFN-gamma-stimulated mouse N9 cells assessed as inhibition of nitric oxide production pretreated 1 hr before LPS/IFNgamma challenge

Compound | IC50 [1] [µM] | inhibition at 3 µM (N9 [3]) [%] | inhibition at 10 µM [6] [%] | inhibition at 3 µM (RAW264.7 [7]) [%] | inhibition at 10 µM (N9 [10]) [%] | inhibition at 30 µM (RAW264.7 [12]) [%] | inhibition at 10 µM (RAW264.7 [13]) [%] | IC50 (RAW264.7 [15]) [µM] | Activity (N9 [16]) | Activity (RAW264.7 [18]) | Activity [19] [%] | Activity [21] [%] | IC50 (N9 [27]) [µM] | further results
CN1CCN(CCCN2c3ccccc3Sc3ccc(C(F)(F)F)cc32)CC1 [TRIFLUOPERAZINE] | 12.2 | – | – | – | – | – | – | – | – | – | – | – | – | –
C=C(C)c1cc2c3c(ccc2o1)[C@@H]1COc2cc(O)ccc2[C@@H]1O3 [CROTAFURAN A] | 7.8 | 15.4 | 56.2 | -5.1 | 45.6 | 59.5 | 20.6 | 23 | Toxic | Toxic | 23.6 | 16.5 | – | Activity [2]: 54.2%; Activity [4]: 55.8%; Activity [5]: 46.9%; Activity [8]: 6.9%; IC50 [9]: 9.5 µM; Activity [11]: 24.8%; Activity [14]: 33.4%; inhibition at 3 µg/mL [17]: 14%; Activity [20]: 34.7%
CC(=O)c1cc2c3c(ccc2o1)[C@@H]1COc2cc(O)ccc2[C@@H]1O3 [CROTAFURAN B] | – | 29 | -7.8 | 3.2 | 50.4 | 64.4 | 25.6 | 19 | Toxic | Toxic | 58.9 | 37.7 | 9.4 | inhibition at 30 µM [22]: 5.1%; inhibition at 10 µM ([4]; Rattus norvegicus, Neutrophil): -0.9%; Activity [23]: 55.1%; Activity [24]: 35.3%; inhibition at 1 µM (N9 [25]): 4.2%; inhibition at 30 µM [26]: -0.4%
CC(=N)NCc1cccc(CN)c1 [1400W] | – | – | – | – | – | – | – | 2.3 | – | – | – | – | 3.6 | –

Source: ChEMBL document CHEMBL1150680, “Anti-inflammatory constituents and new pterocarpanoid of Crotalaria pallida” (J Nat Prod, 2003)
